Experimental data taken from ChEMBL document CHEMBL1629527, “In vitro antifungal activities of bis(alkylpyridinium)alkane compounds against pathogenic yeasts and molds” (Antimicrob Agents Chemother, 2010).

Legend:
Cryptococcus neoformans [1] = test: Antifungal activity against Cryptococcus neoformans after 24 to 72 hrs by broth microdilution method; type: functional
Summary of the method: (§1)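 Broth microdilution MIC per CLSI M27-A3 (yeasts) or M38-A2 (molds). RPMI 1640 with L-glutamine, without bicarbonate, buffered to pH 7.0 with 0.165 M MOPS. Final test range for the compounds was 0.175–87.5 μM. Incubation at 35°C with visual reading at 24–72 h. MIC was the lowest concentration giving 100% inhibition versus the growth control (azoles 50% or 100%, by organism). Each isolate was run in duplicate in two independent experiments.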

[2] = test system: Cryptococcus gattii species complex; test: Antifungal activity against Cryptococcus gattii after 24 to 72 hrs by broth microdilution method; type: functional, Cryptococcus bacillisporus; summary of the method: as §1
Candida tropicalis [3] = test: Antifungal activity against Candida tropicalis after 48 to 72 hrs; type: functional
Summary of the method: (§2)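 MFC: after the MIC read, 30-μl aliquots from each well without visible growth were plated onto Sabouraud dextrose agar and incubated at 35°C. Reading was at 48–72 h for yeasts and up to 7 days for molds. MFC was the lowest concentration with no colonies.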

Nakaseomyces glabratus [4] = test: Antifungal activity against Candida glabrata after 48 to 72 hrs; type: functional; summary of the method: as §2
Candida parapsilosis [5] = test: Antifungal activity against Candida parapsilosis after 48 to 72 hrs; type: functional; summary of the method: as §2
Pichia kudriavzevii [6] = test: Antifungal activity against Candida krusei after 48 to 72 hrs; type: functional; summary of the method: as §2
Candida dubliniensis [7] = test: Antifungal activity against Candida dubliniensis after 48 to 72 hrs; type: functional; summary of the method: as §2
Clavispora lusitaniae [8] = test: Antifungal activity against Candida lusitaniae after 48 to 72 hrs; type: functional; summary of the method: as §2
[9] = test system: Cryptococcus gattii species complex; test: Antifungal activity against Cryptococcus gattii after 48 to 72 hrs; type: functional, Cryptococcus bacillisporus; summary of the method: as §2
[10] = Toxicity against human erythrocytes assessed as hemolysis; type: cell-based, Erythrocyte
Pichia kudriavzevii [11] = test: Antifungal activity against Candida krusei after 24 to 72 hrs by broth microdilution method; type: functional; summary of the method: as §1
Candida dubliniensis [12] = test: Antifungal activity against Candida dubliniensis after 24 to 72 hrs by broth microdilution method; type: functional; summary of the method: as §1
[13] = test system: Meyerozyma guilliermondii; test: Antifungal activity against Candida guilliermondii after 24 to 72 hrs by broth microdilution method; type: functional; summary of the method: as §1
Cryptococcus neoformans [14] = test: Antifungal activity against Cryptococcus neoformans 05-202523 after 48 to 72 hrs; type: functional; summary of the method: as §2
Aspergillus flavus [15] = test: Antifungal activity against Aspergillus flavus ATCC 204304 after 48 to 72 hrs; type: functional; summary of the method: as §2
Exophiala spinifera = test: Antifungal activity against Exophiala spinifera 03-200803 after 24 to 72 hrs by broth microdilution method; type: functional
Summary of the method: (§3)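 Mold isolates subcultured on potato dextrose agar, then tested by CLSI M38-A2 broth microdilution in RPMI 1640 (L-glutamine, no bicarbonate) buffered to pH 7.0 with 0.165 M MOPS. Compounds were dissolved in water and tested at a final 0.175–87.5 μM. Plates were incubated at 35°C. MIC was read visually as the lowest concentration giving 100% inhibition versus the growth control. Each isolate was run in duplicate in two independent experiments.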

Fusarium solani = test: Antifungal activity against Fusarium solani 04-203102 after 24 to 72 hrs by broth microdilution method; type: functional; summary of the method: as §3
Rhizopus arrhizus = test: Antifungal activity against Rhizopus oryzae 05-203111 after 24 to 72 hrs by broth microdilution method; type: functional; summary of the method: as §3
Aspergillus fumigatus [16] = test: Antifungal activity against Aspergillus fumigatus 05-203114 after 24 to 72 hrs by broth microdilution method; type: functional; summary of the method: as §1
Aspergillus flavus [17] = test: Antifungal activity against Aspergillus flavus ATCC 204304 after 24 to 72 hrs by broth microdilution method; type: functional; summary of the method: as §1
Aspergillus flavus [18] = test: Antifungal activity against Aspergillus flavus 05-203758 after 24 to 72 hrs by broth microdilution method; type: functional; summary of the method: as §1
Aspergillus terreus = test: Antifungal activity against Aspergillus terreus 05-202844 after 24 to 72 hrs by broth microdilution method; type: functional; summary of the method: as §1
Lomentospora prolificans = test: Antifungal activity against Scedosporium prolificans 05-203060 after 24 to 72 hrs by broth microdilution method; type: functional; summary of the method: as §3
Scedosporium apiospermum = test: Antifungal activity against Scedosporium apiospermum 05-203100 after 24 to 72 hrs by broth microdilution method; type: functional; summary of the method: as §3
[19] = test system: Cunninghamella bertholletiae; test: Antifungal activity against Cunninghamella bertholletiae 99-12187 after 24 to 72 hrs by broth microdilution method; type: functional; summary of the method: as §1
Lichtheimia corymbifera = test: Antifungal activity against Absidia corymbifera 04-200170 after 24 to 72 hrs by broth microdilution method; type: functional; summary of the method: as §1
Aspergillus fumigatus [20] = test: Antifungal activity against Aspergillus fumigatus ATCC 204305 after 24 to 72 hrs by broth microdilution method; type: functional; summary of the method: as §1
[21] = test system: Cryptococcus gattii species complex; test: Antifungal activity against Cryptococcus gattii 05-200122 after 24 to 72 hrs by broth microdilution method; type: functional, Cryptococcus bacillisporus; summary of the method: as §1
Cryptococcus neoformans [22] = test: Antifungal activity against Cryptococcus neoformans 05-202523 after 24 to 72 hrs by broth microdilution method; type: functional; summary of the method: as §1
Candida tropicalis [23] = test: Antifungal activity against Candida tropicalis 04-202361 after 24 to 72 hrs by broth microdilution method; type: functional; summary of the method: as §1
Nakaseomyces glabratus [24] = test: Antifungal activity against Candida glabrata 04-202345 after 24 to 72 hrs by broth microdilution method; type: functional; summary of the method: as §1
Candida parapsilosis [25] = test: Antifungal activity against Candida parapsilosis 04-202398 after 24 to 72 hrs by broth microdilution method; type: functional; conditions: Lodderomyces parapsilosis; summary of the method: as §1
Pichia kudriavzevii [26] = test: Antifungal activity against Candida krusei 04-202328 after 24 to 72 hrs by broth microdilution method; type: functional; summary of the method: as §1
Pichia kudriavzevii [27] = test: Antifungal activity against Candida krusei ATCC 6258 after 24 to 72 hrs by broth microdilution method; type: functional; summary of the method: as §1
Candida albicans [28] = test: Antifungal activity against Candida albicans ATCC 10231 after 24 to 72 hrs by broth microdilution method; type: functional; summary of the method: as §1
Candida albicans [29] = test: Antifungal activity against Candida albicans ATCC 90028 after 24 to 72 hrs by broth microdilution method; type: functional; summary of the method: as §1
Clavispora lusitaniae [30] = test: Antifungal activity against Candida lusitaniae after 24 to 72 hrs by broth microdilution method; type: functional; summary of the method: as §1
[31] = Antifungal activity against Exophiala jeanselmei 03-200268 after 24 to 72 hrs by broth microdilution method; type: functional; summary of the method: as §1

MIC (Cryptococcus neoformans [1]): 1.19 µg/mL
MIC50 (Cryptococcus neoformans [1]): 0.79 µg/mL
MIC90 (Cryptococcus neoformans [1]): 3.11 µg/mL
MIC [2]: 0.79 µg/mL
MIC50 [2]: 0.79 µg/mL
MIC90 [2]: 0.79 µg/mL
MIC (Pichia kudriavzevii [11]): 1.36 µg/mL
MIC50 (Pichia kudriavzevii [11]): 1.56 µg/mL
MIC90 (Pichia kudriavzevii [11]): 1.56 µg/mL
MIC (Candida dubliniensis [12]): 0.739 µg/mL
MIC50 (Candida dubliniensis [12]): 0.79 µg/mL
MIC90 (Candida dubliniensis [12]): 0.79 µg/mL
MIC [13]: 0.789 µg/mL
MIC50 [13]: 0.79 µg/mL
MIC90 [13]: 1.56 µg/mL
MIC (Exophiala spinifera): 1.58 µg/mL
MIC (Fusarium solani): 12.7 µg/mL
MIC (Rhizopus arrhizus): 0.79 µg/mL
MIC (Aspergillus fumigatus [16]): 12.7 µg/mL
MIC (Aspergillus flavus [17]): 12.7 µg/mL
MIC (Aspergillus flavus [18]): 25.3 µg/mL
MIC (Aspergillus terreus): 0.79 µg/mL
MIC (Lomentospora prolificans): 25.3 µg/mL
MIC (Scedosporium apiospermum): 50.7 µg/mL
MIC [19]: 12.7 µg/mL
MIC (Lichtheimia corymbifera): 50.7 µg/mL
MIC (Aspergillus fumigatus [20]): 12.7 µg/mL
MIC [21]: 0.79 µg/mL
MIC (Cryptococcus neoformans [22]): 6.3 µg/mL
MIC (Candida tropicalis [23]): 0.79 µg/mL
MIC (Nakaseomyces glabratus [24]): 0.79 µg/mL
MIC (Candida parapsilosis [25]): 25.3 µg/mL
MIC (Pichia kudriavzevii [26]): 3.2 µg/mL
MIC (Pichia kudriavzevii [27]): 3.2 µg/mL
MIC (Candida albicans [28]): 0.79 µg/mL
MIC (Candida albicans [29]): 0.79 µg/mL
MIC (Clavispora lusitaniae [30]): 1.04 µg/mL
MIC50 (Clavispora lusitaniae [30]): 0.79 µg/mL
MIC90 (Clavispora lusitaniae [30]): 1.56 µg/mL
MIC [31]: 0.79 µg/mL
SMILES: CCCCCCc1cc[n+](CCCCCCCCCCCC[n+]2ccc(CCCCCC)cc2)cc1.[Cl-].[Cl-]
MFC50 (Candida tropicalis [3]): 1.56 µg/mL
MFC90 (Candida tropicalis [3]): 1.56 µg/mL
MFC (Candida tropicalis [3]; Candida tropicalis): 0.39 µg/mL
MFC50 (Nakaseomyces glabratus [4]): 1.56 µg/mL
MFC90 (Nakaseomyces glabratus [4]): 1.56 µg/mL
MFC (Nakaseomyces glabratus [4]; Nakaseomyces glabratus): 0.39 µg/mL
MFC50 (Candida parapsilosis [5]): 49.5 µg/mL
MFC90 (Candida parapsilosis [5]): 49.5 µg/mL
MFC (Candida parapsilosis [5]; Lodderomyces parapsilosis): 24.9 µg/mL
MFC50 (Pichia kudriavzevii [6]): 1.56 µg/mL
MFC90 (Pichia kudriavzevii [6]): 3.11 µg/mL
MFC (Pichia kudriavzevii [6]; Pichia kudriavzevii): 0.79 µg/mL
MFC50 (Candida dubliniensis [7]): 0.79 µg/mL
MFC90 (Candida dubliniensis [7]): 0.79 µg/mL
MFC (Candida dubliniensis [7]; Candida dubliniensis): 0.79 µg/mL
MFC50 (Clavispora lusitaniae [8]): 0.79 µg/mL
MFC90 (Clavispora lusitaniae [8]): 6.22 µg/mL
MFC (Clavispora lusitaniae [8]; Clavispora lusitaniae): 0.79 µg/mL
MFC50 [9]: 0.79 µg/mL
MFC90 [9]: 0.79 µg/mL
MFC ([9]; Cryptococcus gattii species complex): 0.79 µg/mL
HC50 [10]: > 129 µM
IC50 [10]: > 48 µM
MFC (Cryptococcus neoformans [14]): 25.3 µg/mL
MFC (Aspergillus flavus [15]): 25.3 µg/mL
